Compound activity as filed in PubChem BioAssay.
Apaf1 activ: activators of human Apaf-1 apoptosome; O14727; Apaf-1 apoptosome caspase-3 activation, DEVD-Rh110 fluorescence; hits give low values; activity change, negative = activation, % at 20 µM; 0.31% of 330,000 active; AID 489031;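 active = activity change at or below -40% at 20 µM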
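System: Reconstituted apoptosome of Apaf-1, cytochrome c, caspase-9, procaspase-3 | Reagent: dATP, cytochrome c, and (Z-DEVD)2-Rh110 caspase-3 substrate | Times: 30 min compound preincubation and 50 min reaction, both room temperature | Detection: Caspase-3-released Rh110 fluorescence, 540 nm emission, 480 nm excitation | Measure: Caspase-3 activity via Apaf-1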
Rh110 interf act: Rh110 signal interference in Apaf-1 activator counter-screen | shares compounds with Apaf1 activ | Rh110 fluorescence interference, quenched caspase reaction, Ex480/Em540 | fluorescence interference (activity change), % at 20 µM, hits read low | 980 tested, under 10 active;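 active = mean activity change at or below -40% when tested at 20 µM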
Apaf-1 act conf: confirmation of human Apaf-1 activators | shares compounds with Apaf1 activ | reconstituted apoptosome caspase-3 activity, DEVD-Rh110 fluorescence; hits give low values | activity change, negative = activation, % at 20 µM | 5% of 980 active;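 active = mean activity change at or below -40%, meaning activation of 40% or more, at 20 µM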
Large screens that a line does not name were inactive (follow-up assays come after a bar, where shown). A selection follows.

C#CCOCCOCCOCCNc1nc(N2CCN(C(=O)CCCCCCCCCCNC(=O)[C@@H](CCC(=O)O)n3cc(CCCCCN)nn3)CC2)nc(N2CCN(C(=O)CCCCCCCCCCNC(=O)[C@H](CCCCN)n3cc(C[C@@H](C)CC)nn3)CC2)n1	none
COC(=O)C1=C(C)N(Cc2ccccc2)C(=NCc2cc(OC)c(OC)c(OC)c2)N[C@H]1c1ccc(Br)cc1	none
C=CCn1c(NC(=O)c2ccccc2Cl)c(C#N)c2nc3ccccc3nc21	none
CCC(CO)Oc1cc(NCc2ccc(C)cc2)c2ncn(C(C)C)c2c1 (stereo unspecified)	none
COc1ccc(/C=N/NC(=O)c2nn(-c3ccccc3)c(=O)c3c(N)scc23)cc1	none
COCCCC1CCN(Cc2nc(-c3ccccc3)no2)CC1	Apaf1 activ -51 | Rh110 interf act inactive | Apaf-1 act conf inactive
Cc1cc2c(N)cccc2nn1	none
C#CCOCCOCCOCCNc1nc(N2CCN(C(=O)[C@H](Cc3cc4ccccc4[nH]3)n3cc([C@@H](N)CC(C)C)nn3)CC2)nc(N2CCN(C(=O)[C@H](Cc3cc4ccccc4[nH]3)n3cc([C@@H](N)CC(C)C)nn3)CC2)n1	none
Cc1ccccc1NC(=O)NC1CCCCCCC1	Apaf1 activ -63.2 | Rh110 interf act inactive | Apaf-1 act conf inactive
COc1cc(/C=C/c2nc(N)nc(-c3ccccc3O)n2)cc(OC)c1OC	Apaf1 activ -517 | Rh110 interf act inactive | Apaf-1 act conf inactive
CC(=O)c1cc(C#N)c(Oc2cccc(C(F)(F)F)c2)nc1C	Apaf1 activ -151 | Rh110 interf act inactive | Apaf-1 act conf inactive
CN(C)CCCNC(=O)C(=O)NCC1OCCN1S(=O)(=O)c1cccs1 (stereo unspecified)	none
CC1(c2ccccc2)NC(=O)N(NC(=O)CSc2n[nH]c(N)n2)C1=O (stereo unspecified)	Apaf1 activ -279 | Rh110 interf act inactive | Apaf-1 act conf inactive
CCc1ccc(S(=O)(=O)/N=C2\C=C(Nc3ccc(O)cc3)C(=O)c3ccccc32)cc1	none
Cc1ccc(-c2ccc(/C=N\NC(=O)C3C(=O)NCC3c3ccccc3)o2)cc1Cl (stereo unspecified)	none
Cc1ccc(CN2C(=O)CCC2C(=O)NCC2CCCO2)cc1 (stereo unspecified)	Apaf1 activ -88 | Rh110 interf act inactive | Apaf-1 act conf inactive
COc1cc(/C=C2/C(=O)N(c3ccc([N+](=O)[O-])cc3)N=C2N2CCOCC2)ccc1O	none
COc1cc(C2NC(=O)NC(C)=C2C(=O)OCC2CCCO2)cc(OC)c1OC (stereo unspecified)	Apaf1 activ -359 | Rh110 interf act inactive | Apaf-1 act conf inactive
Nc1ccc2cn[nH]c2c1	none
COc1ccc(S(=O)(=O)N2CCCCCC2)cc1C(=O)N(C)Cc1c(F)cccc1Cl	none
O=C(O)CCCNc1cc(N2CCN(C(=O)c3ccco3)CC2)c2noc3c2c1C(=O)c1ccccc1-3	none
CC(=O)N(/N=C1\Sc2ccccc2C1=O)c1ccccc1C	none
CCOc1ccc(NC(=O)c2c[nH]n3c(=O)cc(C4CCN(C(=O)OC(C)(C)C)CC4)nc23)cc1	none
Clc1ccc(CSc2nnc3ccccn23)c(Cl)c1	Apaf1 activ -40 | Rh110 interf act inactive | Apaf-1 act conf inactive
COc1ccc(CNC(=O)c2c(C)oc3c2C(=O)c2ccccc2C3=O)cc1	none
O=C(N/N=C/c1ccc(-c2ccccc2[N+](=O)[O-])o1)[C@H]1C[C@@H]1c1ccccc1	none
CCOC(=O)C1(CCOc2ccccc2)CCN(CC(O)CO)CC1 (stereo unspecified)	Apaf1 activ -53 | Rh110 interf act inactive | Apaf-1 act conf inactive
CC1(C)Nc2ccc(O)cc2-c2c1ssc2=S	none
CC1CCN(C2=C(NS(=O)(=O)c3ccc(Br)cc3)C(=O)c3ccccc3C2=O)CC1	none
CCN1CCc2c(sc(NC(=O)c3ccc4ccccc4c3)c2C(N)=O)C1	none
CCN(CC(=O)NCc1cccs1)C(=O)C1CC(=O)N(c2ccc(OC)cc2OC)C1 (stereo unspecified)	none
CC(=O)OCCCNc1cc(Sc2nc3ccccc3s2)c2nonc2c1[N+](=O)[O-]	none
COc1cc(C#Cc2c(-c3cncn3C)n(C)c3ccc(-c4cnc(OC)nc4)cc23)cc(OC)c1	none
CCn1cc(CN2CCC(n3nccc3NC(=O)Cc3ccccc3)CC2)cn1	Apaf1 activ -53.4 | Rh110 interf act inactive | Apaf-1 act conf inactive
CC1(C)C(C(=O)OCC(Cl)(Cl)Cl)N2C(=O)C(NC(=O)Cc3ccccc3)C2S1=O (stereo unspecified)	Apaf1 activ -84.7 | Rh110 interf act inactive | Apaf-1 act conf inactive
COc1ccc(O)c(C(=O)c2cc(C#N)c(=O)n(-c3c(C)n(C)n(-c4ccccc4)c3=O)c2)c1	Apaf1 activ -40.3 | Rh110 interf act inactive | Apaf-1 act conf inactive
C1=CC2c3ccccc3NC(c3ccncc3)C2C1 (stereo unspecified)	none
O=C(OCc1nnc(-c2ccccc2)o1)c1ccc([N+](=O)[O-])s1	none
